Article PMC5933005 (Dalton Transactions (Cambridge, England : 2003), 2018)
Read-outs that look alike come from different tables or passages of the source.

How the values were obtained:
[1] = Biotransformation / kinetic inertness in whole human blood by RP-ICP-MS; type: in vitro ADME; settings: 37 °C; for stability of parent compound in whole human blood: 24 h incubation; for platinum(II) metabolites detected in whole human blood: after 24 h incubation
Outline: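 Fresh human blood spiked with test compound was extracted in one of two ways: ice-cold acetonitrile with vortexing, sonication and centrifugation, or 0.1% formic acid, dry-ice freeze/sonication thaw, then 25% TCA precipitation. Supernatants were 0.45 μm filtered, diluted 1:5 in 50 mM ammonium formate (pH 6.0) and held at 4 °C. Species were separated by C18 RP-ICP-MS in triplicate, with a platinum(IV) reference QC for normalisation. Half-life came from a first-order fit.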

[2] = test system: SW480 (colon carcinoma) cells; settings: 2 h exposure; cited from earlier work
[3] = test system: leukemia L1210 mouse model; settings: cited from earlier work
[4] = type: in vitro ADME, human; settings: for proportion of platinum found in blood cells: after 2 h, ~10 μM in whole human blood, 37 °C
Outline: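 Fresh heparinised human whole blood was spiked from a 1 mM aqueous stock to a final ~10 μM and incubated at 37 °C for 0, 0.5, 1, 2 and 24 h. It was centrifuged for 10 min at 2000 rcf in a 4 °C rotor. Plasma and cell fractions were microwave-digested in 25% nitric acid at 200 °C, and Pt was measured by ICP-MS. Values were normalised to haematocrit (47%) and fraction density, and the rate constant came from an exponential fit.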

[5] = test system: murine colon cancer model CT-26; settings: i.p. and p.o. administration; cited from earlier work
[6] = 15 min after oral administration; cited from earlier work
[7] = whole human blood in vitro; cited from earlier work
[8] = kinetic model, exponential kinetics, whole human blood

## O=C1[O][Pt]2([OH])([OH])([NH]C3CCCCC3[NH]2)[O]C1=O [Complex 1, (OC-6-33)-dihydroxido(1R,2R-diaminocyclohexane)oxalatoplatinum(IV)]
[1]; 10 μM, RP-ICP-MS
  stability of parent compound in whole human blood: remain stable over 24 hours

## CC(=O)[O][Pt]1([NH2])([NH2])([O]C(C)=O)[O]C(=O)C2(CCC2)C(=O)[O]1 [Complex 3, (OC-6-33)-diacetatodiammine(1,1-cyclobutanedicarboxylato)-platinum(IV)]
[1]; 10 μM, RP-ICP-MS
  stability of parent compound in whole human blood: remain stable over 24 hours

## CC[NH][Pt]([Cl])([Cl])([NH]CC)([O]C(=O)CCC(=O)OCC)[O]C(=O)CCC(=O)OCC [Complex 4, (OC-6-33)-dichloridobis((4-ethoxy)-4-oxobutanoato)bis(ethylamine)platinum(IV)]
[2]
  platinum accumulation in SW480 cells: high platinum accumulation
[3]
  efficacy in L1210 model: efficacy
[4]
  proportion of platinum found in blood cells: around 60%
[4]; listed as Compound 4
  proportion of platinum found in blood cells: 60%
[4]; [8]
  drug-related platinum inside blood cells in equilibrium: 59.7 ± 0.9%
  first-order rate constant of accumulation in blood cells: 1.2 ± 0.1 h⁻¹
[4]; time point 0, ~10 μM in whole human blood
  proportion of platinum in red blood cells: 30%
[5]
  anticancer activity in CT-26 model: showed anticancer activity
[1]; 10 μM, RP-ICP-MS
  stability of parent compound in whole human blood: could not be detected any more after 24 hours
  platinum(II) metabolites detected in whole human blood: no notable amounts of hydrophilic platinum(II)-metabolites were detected
[1]; first-order kinetic model, whole human blood
  half-life in blood: 45.4 ± 3.3 min

## CC(=O)[O][Pt]([NH2])([Cl])([Cl])([NH]C1CCCCC1)[O]C(C)=O [satraplatin]
[6]
  detection of parent compound in patient's plasma ultrafiltrate: could not be detected any more
  number of platinum-containing species in patient's plasma ultrafiltrate: seven
[7]
  half-life for the disappearance of the parent compound: 6.3 min

## (OC-6-33)-diacetato(1R,2R-diaminocyclohexane)oxalatoplatinum(IV) [Complex 2]
[1]; 10 μM, RP-ICP-MS
  platinum(II) metabolites detected in whole human blood: a significant amount of oxaliplatin could be detected
[1]; over 6 hours incubation, 10 μM, RP-ICP-MS
  species observed in whole human blood: only the intact complex was observed
